Values after ≈ are worked out from the molar mass of the structure shown. Bounds are passed on as bounds.

Test [1] concerns Candida albicans. As to the kind of experiment: Antifungal activity against Candida albicans isolate 17 grown in RPMI 1640 medium incubated for 24 hrs by microdilution method. Format: functional. The note with it: isolate 17, 24 h. In outline: (§1)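 C. albicans standard strain SC5314 and clinical isolates g5 and 17# tested by broth microdilution in YNB or RPMI 1640 medium. Plates incubated at 35 °C for up to 72 h, with visual readings taken at 24 h. MIC taken as the lowest concentration preventing visible growth.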

The test system of test [2] is Candida albicans. As to the kind of experiment: Antifungal activity against Candida albicans SC5314 grown in RPMI 1640 medium incubated for 24 hrs by microdilution method. Format: functional. The note with it: SC5314, 24 h. In outline: as §1
Test [3] relates to Candida albicans. In words: Inhibition of Candida albicans AHAS catalytic subunit at 10 uM using pyruvate as substrate measured after 30 mins by colorimetric method relative to control. In outline: (§2)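 Colorimetric assay in 50 mM potassium phosphate pH 7.0 with 50 mM pyruvate, 1 mM thiamine diphosphate, 10 mM MgCl2 and 10 μM FAD. Incubated 30 min at 37 °C for plant AHAS and 30 °C for fungal AHAS. Acetolactate formed was then quantified.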

Test [4] has as its system Candida albicans. As to the kind of experiment: Inhibition of Candida albicans AHAS catalytic subunit at 100 uM using pyruvate as substrate measured after 30 mins by colorimetric method relative to control. The procedure, abridged: as §2
For test [5], the system named is Candida albicans. As to the kind of experiment: Antifungal activity against Candida albicans isolate g5 grown in RPMI 1640 medium incubated for 24 hrs by microdilution method. Format: functional. Particulars: isolate g5, 24 h. The procedure, abridged:
as §1

Test [6] deals with Candida albicans. In words: Antifungal activity against Candida albicans SC5314 grown in YNB medium incubated for 24 hrs by microdilution method. Format: functional. The note with it: SC5314, 24 h. In outline:
as §1

For test [7], the system named is Candida albicans. As to the kind of experiment: Antifungal activity against Candida albicans isolate 17 grown in YNB medium incubated for 24 hrs by microdilution method. Format: functional. Particulars: isolate 17, 24 h. The procedure, abridged:
as §1

Test [8] relates to Candida albicans. In words: Antifungal activity against Candida albicans isolate g5 grown in YNB medium incubated for 24 hrs by microdilution method. The note with it: isolate g5, 24 h. It is filed as functional. In outline:
as §1

The subject of test [9] is Arabidopsis thaliana. In words: Inhibition of Arabidopsis thaliana AHAS catalytic subunit using pyruvate as substrate at 100 uM measured after 30 mins by colorimetric method relative to control. The procedure, abridged: as §2
The test system of test [10] is Arabidopsis thaliana. In words: Inhibition of Arabidopsis thaliana AHAS catalytic subunit using pyruvate as substrate at 10 uM measured after 30 mins by colorimetric method relative to control. The procedure, abridged:
as §2

Test [11] deals with Brassica rapa subsp. oleifera. As to the kind of experiment: Herbicidal activity against Brassica campestris L assessed as inhibition of rape root growth at 100 mg/l root growth incubated for 48 hrs relative to control. Format: functional. In outline: (§3)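 Rape seeds soaked in distilled water for 4 h, then placed on filter paper wetted with inhibitor solution, 15 seeds per 6-cm dish. Germinated in the dark at 28 °C for 48 h. Mean length of 10 roots per plate measured.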

In test [12] the test system is Brassica rapa subsp. oleifera. As to the kind of experiment: Herbicidal activity against Brassica campestris L assessed as inhibition of rape root growth at 10 mg/l root growth incubated for 48 hrs relative to control. Format: functional. In outline: as §3
The subject of test [13] is Severe acute respiratory syndrome-related coronavirus. As to the kind of experiment: Inhibition of SARS coronavirus M protease using AVLQSGFRKK as substrate at 20 uM by FRET assay relative to control. The procedure, abridged:
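Purified SARS-CoV Mpro assayed by FRET. Protein, compound and substrate were preheated at 37 °C and oscillated. Fluorescence (ex 320/em 405 nm) was read every 5 s for 200 reads.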

As for `COc1cc(OC)nc(Sc2ccc(C#N)c(C(F)(F)F)c2)n1`, the MIC in test [1], in test [2], in [5], in test [6], in [7] and in test [8] was greater than 100 µg/mL in each case. In addition, the inhibition in test [3] is 18.6%; in test [4], 51.4%; in test [9], 86.2%; in [10] it was 51.2%; in test [13], 85%. Besides, the “inhibition (INH)” value in test [11] came out at 33.5%; in [12] it was 4.7%.

On to `COc1cc(OC)nc(Sc2cc(C(F)(F)F)ccc2C(=O)O)n1`, for which the MIC in test [1], in test [2], in test [5], in test [6], in test [7] and in test [8] was greater than 100 µg/mL in each case. For the same compound, the inhibition is 0% in [3]; 31.2% in [4]; 85.5% in [9]; 51.8% in [10]; 0% in [13]. For the same compound, the “inhibition (INH)” value worked out at 50% in test [11] and 24.6% in test [12].

Regarding `COc1nc(OC)nc(Sc2ccc(C(F)(F)F)cc2C#N)n1`, the MIC in [1], in test [2], in test [5], in test [6], in [7] and in test [8] was greater than 100 µg/mL each time. Also, the inhibition was determined as 0% in test [3]; 12% in test [4]; 15% in test [9]; 11.5% in test [10]; 0% in test [13]. In addition, the “inhibition (INH)” value in [11] amounted to 8.5%; in test [12] it was 0%.

On to `COc1cc(OC)nc(Sc2ccc(C(=O)O)cc2C(=O)O)n1`, for which the MIC in [1], in test [2], in test [5], in test [6], in test [7] and in [8] was greater than 100 µg/mL throughout. Further, the inhibition in [3] was determined as 8%; in test [4], 24%; in [9] it was 20%; in [10], 5%; in test [13], 0%. The “inhibition (INH)” value in [11] and in test [12] was 0% throughout.

As for `COc1nc(OC)nc(Sc2ccc(C(=O)O)cc2C(=O)O)n1`, the minimum inhibitory concentration (MIC) in [1], in test [2], in test [5], in [6], in [7] and in test [8] was greater than 100 µg/mL throughout. The inhibition is 15.6% in test [3]; 58.7% in test [4]; 81.7% in [9]; 73.3% in [10]; 0% in test [13]. In addition, the “inhibition (INH)” value in test [11] worked out at 20.3%; in [12], 8%.

For `CCOc1ccccc1OS(=O)(=O)NC(=O)Nc1nc(OC)cc(OC)n1` [ETHOXYSULFURON], the MIC was found to be 50 µg/mL (≈ 126 µM) in [1]; 25 µg/mL (≈ 62.8 µM) in test [2]; 25 µg/mL (≈ 62.8 µM) in test [5]; 0.39 µg/mL (≈ 0.979 µM) in test [6]; 0.39 µg/mL (≈ 0.979 µM) in test [7]; 0.39 µg/mL (≈ 0.979 µM) in [8]. Moreover, the figures for the inhibition in test [3] and in test [4] were 96.8% and 98.7%, respectively.

As for `COc1nc(OC)nc(Sc2ccc(C#N)cc2C(F)(F)F)n1`, the minimal inhibitory concentration (MIC) in test [1], in test [2], in test [5], in [6], in test [7] and in test [8] was greater than 100 µg/mL in each case. Also, the inhibition in [3] was 10.5%; in test [4] it was 22%; in test [9] it was 10%; in test [10] it was 0%; in test [13] it was 18%. For the same compound, the “inhibition (INH)” value in test [11] was 5%; in [12] it was 0%.

For the origin of these results see ChEMBL document CHEMBL4390648, “Chemical synthesis, crystal structure, versatile evaluation of their biological activities and molecular simulations of novel pyrithiobac derivatives” (Eur J Med Chem, 2019).
